Laboratory results: ChEMBL document CHEMBL3046615, “Isolation of nematicidal compounds from Tagetes patula L. yellow flowers: structure-activity relationship studies against cyst nematode Heterodera zeae infective stage larvae” (2011)
The source made the active and inactive calls. The rule behind the calls is not given here.

How the values were obtained:
Heterodera zeae [1] = test: Nematicidal activity against Heterodera zeae infective stage larvae assessed as nematode mortality at 0.5% under dark conditions measured 72 hr post dose by stereoscopic microscopy; type: functional
In short: (§1)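 Freshly hatched H. zeae second-stage juveniles, 100 per Petri plate, three replicates. Samples in MeOH, DMSO or water were tested in glass cavity blocks; petroleum ether samples were dried onto the block and larvae transferred on agar pieces. Percentages are dilutions of 30 mg/mL stocks (extracts/fractions) or 1 mg/mL stocks (pure compounds). Incubated at 28 ± 2 °C in light or dark box; mortality averaged over three replicates.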

Heterodera zeae [2] = test: Nematicidal activity against Heterodera zeae infective stage larvae assessed as nematode mortality at 1% under light conditions measured 72 hr post dose by stereoscopic microscopy; type: functional; in short: as §1
Heterodera zeae [3] = test: Nematicidal activity against Heterodera zeae infective stage larvae assessed as nematode mortality at 0.125% under light conditions measured 48 hr post dose by stereoscopic microscopy; type: functional; in short: as §1
Heterodera zeae [4] = test: Nematicidal activity against Heterodera zeae infective stage larvae assessed as nematode mortality at 1% under dark conditions measured 72 hr post dose by stereoscopic microscopy; type: functional; in short: as §1
Heterodera zeae [5] = test: Nematicidal activity against Heterodera zeae infective stage larvae assessed as nematode mortality at 1% under dark conditions measured 48 hr post dose by stereoscopic microscopy; type: functional; in short: as §1
Heterodera zeae [6] = test: Nematicidal activity against Heterodera zeae infective stage larvae assessed as nematode mortality at 0.125% under light conditions measured 24 hr post dose by stereoscopic microscopy; type: functional; in short: as §1
Heterodera zeae [7] = test: Nematicidal activity against Heterodera zeae infective stage larvae assessed as nematode mortality at 0.25% under dark conditions measured 72 hr post dose by stereoscopic microscopy; type: functional; in short: as §1
Heterodera zeae [8] = test: Nematicidal activity against Heterodera zeae infective stage larvae assessed as nematode mortality at 0.25% under dark conditions measured 5 to 60 min post dose by stereoscopic microscopy; type: functional, organism-based
In short: (§2)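 H. zeae freshly hatched second-stage juveniles, 100 per plate, three replicates, at 28 ± 2 °C under light or in a dark box. Dilutions are % of a stock: 30 mg/mL for extracts/fractions, 1 mg/mL for pure compounds. Methanol-, DMSO- or water-soluble samples were tested in glass cavity blocks. Petroleum ether-soluble samples were air-dried in the block and covered with agar pieces bearing cultured larvae. Mortality was followed over 5–60 min; each value is the mean of three experiments.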

Heterodera zeae [9] = test: Nematicidal activity against Heterodera zeae infective stage larvae assessed as nematode mortality at 0.5% under dark conditions measured 24 hr post dose by stereoscopic microscopy; type: functional; in short: as §1
Heterodera zeae [10] = test: Nematicidal activity against Heterodera zeae infective stage larvae assessed as nematode mortality at 0.125% under dark conditions measured 48 hr post dose by stereoscopic microscopy; type: functional; in short: as §1
Heterodera zeae [11] = test: Nematicidal activity against Heterodera zeae infective stage larvae assessed as nematode mortality at 0.25% under light conditions measured 24 hr post dose by stereoscopic microscopy; type: functional; in short: as §1
Heterodera zeae [12] = test: Nematicidal activity against Heterodera zeae infective stage larvae assessed as nematode mortality at 0.25% under light conditions measured 5 to 60 min post dose by stereoscopic microscopy; type: functional, organism-based; in short: as §2
Heterodera zeae [13] = test: Nematicidal activity against Heterodera zeae infective stage larvae assessed as nematode mortality at 1% under light conditions measured 48 hr post dose by stereoscopic microscopy; type: functional; in short: as §1
Heterodera zeae [14] = test: Nematicidal activity against Heterodera zeae infective stage larvae assessed as nematode mortality at 0.25% under light conditions measured 72 hr post dose by stereoscopic microscopy; type: functional; in short: as §1
Heterodera zeae [15] = test: Nematicidal activity against Heterodera zeae infective stage larvae assessed as nematode mortality at 0.5% under light conditions measured 48 hr post dose by stereoscopic microscopy; type: functional; in short: as §1
Heterodera zeae [16] = test: Nematicidal activity against Heterodera zeae infective stage larvae assessed as nematode mortality at 0.5% under light conditions measured 72 hr post dose by stereoscopic microscopy; type: functional; in short: as §1
Heterodera zeae [17] = test: Nematicidal activity against Heterodera zeae infective stage larvae assessed as nematode mortality at 1% under light conditions measured 24 hr post dose by stereoscopic microscopy; type: functional; in short: as §1
Heterodera zeae [18] = test: Nematicidal activity against Heterodera zeae infective stage larvae assessed as nematode mortality at 0.25% under dark conditions measured 24 hr post dose by stereoscopic microscopy; type: functional; in short: as §1
Heterodera zeae [19] = test: Nematicidal activity against Heterodera zeae infective stage larvae assessed as nematode mortality at 5% under dark conditions measured 5 to 60 min post dose by stereoscopic microscopy; type: functional, organism-based; in short: as §2
Heterodera zeae [20] = test: Nematicidal activity against Heterodera zeae infective stage larvae assessed as nematode mortality at 0.25% under dark conditions measured 48 hr post dose by stereoscopic microscopy; type: functional; in short: as §1
Heterodera zeae [21] = test: Nematicidal activity against Heterodera zeae infective stage larvae assessed as nematode mortality at 1% under dark conditions measured 5 to 60 min post dose by stereoscopic microscopy; type: functional, organism-based; in short: as §2
Heterodera zeae [22] = test: Nematicidal activity against Heterodera zeae infective stage larvae assessed as nematode mortality at 1% under dark conditions measured 24 hr post dose by stereoscopic microscopy; type: functional; in short: as §1
Heterodera zeae [23] = test: Nematicidal activity against Heterodera zeae infective stage larvae assessed as nematode mortality at 0.5% under light conditions measured 5 to 60 min post dose by stereoscopic microscopy; type: functional, organism-based; in short: as §2
Heterodera zeae [24] = test: Nematicidal activity against Heterodera zeae infective stage larvae assessed as nematode mortality at 0.5% under light conditions measured 24 hr post dose by stereoscopic microscopy; type: functional; in short: as §1
Heterodera zeae [25] = test: Nematicidal activity against Heterodera zeae infective stage larvae assessed as nematode mortality at 0.5% under dark conditions measured 5 to 60 min post dose by stereoscopic microscopy; type: functional, organism-based; in short: as §2
Heterodera zeae [26] = test: Nematicidal activity against Heterodera zeae infective stage larvae assessed as nematode mortality at 5% under light conditions measured 5 to 60 min post dose by stereoscopic microscopy; type: functional, organism-based; in short: as §2
Heterodera zeae [27] = test: Nematicidal activity against Heterodera zeae infective stage larvae assessed as nematode mortality at 0.125% under dark conditions measured 72 hr post dose by stereoscopic microscopy; type: functional; in short: as §1
Heterodera zeae [28] = test: Nematicidal activity against Heterodera zeae infective stage larvae assessed as nematode mortality at 0.125% under dark conditions measured 24 hr post dose by stereoscopic microscopy; type: functional; in short: as §1
Heterodera zeae [29] = test: Nematicidal activity against Heterodera zeae infective stage larvae assessed as nematode mortality at 1% under light conditions measured 5 to 60 min post dose by stereoscopic microscopy; type: functional, organism-based; in short: as §2
Heterodera zeae [30] = test: Nematicidal activity against Heterodera zeae infective stage larvae assessed as nematode mortality at 0.125% under dark conditions measured 5 to 60 min post dose by stereoscopic microscopy; type: functional, organism-based; in short: as §2
Heterodera zeae [31] = test: Nematicidal activity against Heterodera zeae infective stage larvae assessed as nematode mortality at 2% under dark conditions measured 5 to 60 min post dose by stereoscopic microscopy; type: functional, organism-based; in short: as §2
Heterodera zeae [32] = test: Nematicidal activity against Heterodera zeae infective stage larvae assessed as nematode mortality at 2% under light conditions measured 5 to 60 min post dose by stereoscopic microscopy; type: functional, organism-based; in short: as §2
Heterodera zeae [33] = test: Nematicidal activity against Heterodera zeae infective stage larvae assessed as nematode mortality at 0.125% under light conditions measured 72 hr post dose by stereoscopic microscopy; type: functional; in short: as §1
Heterodera zeae [34] = test: Nematicidal activity against Heterodera zeae infective stage larvae assessed as nematode mortality at 0.25% under light conditions measured 48 hr post dose by stereoscopic microscopy; type: functional; in short: as §1
Heterodera zeae [35] = test: Nematicidal activity against Heterodera zeae infective stage larvae assessed as nematode mortality at 0.125% under light conditions measured 5 to 60 min post dose by stereoscopic microscopy; type: functional, organism-based; in short: as §2
Heterodera zeae [36] = test: Nematicidal activity against Heterodera zeae infective stage larvae assessed as nematode mortality at 0.5% under dark conditions measured 48 hr post dose by stereoscopic microscopy; type: functional; in short: as §1

Row | SMILES | mortality (Heterodera zeae [3]) | mortality (Heterodera zeae [5]) | mortality (Heterodera zeae [6]) | mortality (Heterodera zeae [7]) | Activity (Heterodera zeae [8]) | mortality (Heterodera zeae [9]) | mortality (Heterodera zeae [10]) | mortality (Heterodera zeae [11]) | Activity (Heterodera zeae [12]) | mortality (Heterodera zeae [14]) | mortality (Heterodera zeae [15]) | mortality (Heterodera zeae [17]) | mortality (Heterodera zeae [18]) | Activity (Heterodera zeae [19]) | mortality (Heterodera zeae [20]) | Activity (Heterodera zeae [21]) | mortality (Heterodera zeae [22]) | Activity (Heterodera zeae [23]) | mortality (Heterodera zeae [24]) | Activity (Heterodera zeae [25]) | other results
1 | O=C(O)c1ccccc1 [BENZOIC ACID] | 0% | 70% | 0% | 50% | inactive | 0% | 0% | 0% | inactive | 0% | 10% | 0% | 0% | inactive | 10% | inactive | 0% | inactive | 0% | inactive | mortality (Heterodera zeae [1]): 80%; mortality (Heterodera zeae [2]): 70%; mortality (Heterodera zeae [4]): 80%; mortality (Heterodera zeae [13]): 50%; mortality (Heterodera zeae [16]): 40%; Activity (Heterodera zeae [26]): inactive; mortality (Heterodera zeae [27]): 0%; mortality (Heterodera zeae [28]): 0%; Activity (Heterodera zeae [29]): inactive; Activity (Heterodera zeae [30]): inactive; Activity (Heterodera zeae [31]): inactive; Activity (Heterodera zeae [32]): inactive; mortality (Heterodera zeae [33]): 0%; mortality (Heterodera zeae [34]): 0%; Activity (Heterodera zeae [35]): inactive; mortality (Heterodera zeae [36]): 50%
2 | CCCCCCCC/C=C\CCCCCCCC(=O)OC [METHYL OLEATE] | 50% | 100% | 10% | 10% | inactive | 40% | 10% | 10% | inactive | 100% | 100% | 50% | 10% | inactive | 10% | inactive | 50% | inactive | 50% | inactive | mortality (Heterodera zeae [13]): 100%; Activity (Heterodera zeae [26]): inactive; mortality (Heterodera zeae [27]): 10%; mortality (Heterodera zeae [28]): 10%; Activity (Heterodera zeae [29]): inactive; Activity (Heterodera zeae [30]): inactive; Activity (Heterodera zeae [31]): inactive; Activity (Heterodera zeae [32]): inactive; mortality (Heterodera zeae [33]): 100%; mortality (Heterodera zeae [34]): 50%; Activity (Heterodera zeae [35]): inactive; mortality (Heterodera zeae [36]): 100%
3 | CCCCCCCC/C=C\CCCCCCCC(=O)O [OLEIC ACID] | 50% | 100% | 10% | 10% | inactive | 40% | 10% | 10% | inactive | 100% | 100% | 50% | 10% | inactive | 10% | inactive | 50% | inactive | 50% | inactive | mortality (Heterodera zeae [13]): 100%; Activity (Heterodera zeae [26]): inactive; mortality (Heterodera zeae [27]): 10%; mortality (Heterodera zeae [28]): 10%; Activity (Heterodera zeae [29]): inactive; Activity (Heterodera zeae [30]): inactive; Activity (Heterodera zeae [31]): inactive; Activity (Heterodera zeae [32]): inactive; mortality (Heterodera zeae [33]): 100%; mortality (Heterodera zeae [34]): 50%; Activity (Heterodera zeae [35]): inactive; mortality (Heterodera zeae [36]): 100%
4 | CCCCCCCCCCCCCCCCCC(=O)O [STEARIC ACID] | 50% | 100% | 50% | 100% | inactive | 50% | 50% | 40% | inactive | 100% | 70% | 100% | 40% | inactive | 70% | inactive | 100% | inactive | 50% | inactive | mortality (Heterodera zeae [1]): 100%; mortality (Heterodera zeae [16]): 100%; Activity (Heterodera zeae [26]): inactive; mortality (Heterodera zeae [27]): 70%; mortality (Heterodera zeae [28]): 40%; Activity (Heterodera zeae [29]): inactive; Activity (Heterodera zeae [30]): inactive; Activity (Heterodera zeae [31]): inactive; Activity (Heterodera zeae [32]): inactive; mortality (Heterodera zeae [33]): 70%; mortality (Heterodera zeae [34]): 70%; Activity (Heterodera zeae [35]): inactive; mortality (Heterodera zeae [36]): 70%
5 | COc1ccc(C(=O)O)cc1OC [VERATRIC ACID] | 50% | 60% | 10% | 80% | inactive | 50% | 20% | 10% | inactive | 100% | 80% | 80% | 30% | inactive | 40% | inactive | 50% | inactive | 60% | inactive | mortality (Heterodera zeae [1]): 80%; mortality (Heterodera zeae [4]): 90%; mortality (Heterodera zeae [13]): 100%; mortality (Heterodera zeae [16]): 100%; Activity (Heterodera zeae [26]): inactive; mortality (Heterodera zeae [27]): 50%; mortality (Heterodera zeae [28]): 10%; Activity (Heterodera zeae [29]): inactive; Activity (Heterodera zeae [30]): inactive; Activity (Heterodera zeae [31]): inactive; Activity (Heterodera zeae [32]): inactive; mortality (Heterodera zeae [33]): 100%; mortality (Heterodera zeae [34]): 50%; Activity (Heterodera zeae [35]): inactive; mortality (Heterodera zeae [36]): 50%
